Experiment [1] addresses T1, Endothelin-converting enzyme 1 (Homo sapiens, UniProt P42892).
T1 sequence (P42892 whole entry): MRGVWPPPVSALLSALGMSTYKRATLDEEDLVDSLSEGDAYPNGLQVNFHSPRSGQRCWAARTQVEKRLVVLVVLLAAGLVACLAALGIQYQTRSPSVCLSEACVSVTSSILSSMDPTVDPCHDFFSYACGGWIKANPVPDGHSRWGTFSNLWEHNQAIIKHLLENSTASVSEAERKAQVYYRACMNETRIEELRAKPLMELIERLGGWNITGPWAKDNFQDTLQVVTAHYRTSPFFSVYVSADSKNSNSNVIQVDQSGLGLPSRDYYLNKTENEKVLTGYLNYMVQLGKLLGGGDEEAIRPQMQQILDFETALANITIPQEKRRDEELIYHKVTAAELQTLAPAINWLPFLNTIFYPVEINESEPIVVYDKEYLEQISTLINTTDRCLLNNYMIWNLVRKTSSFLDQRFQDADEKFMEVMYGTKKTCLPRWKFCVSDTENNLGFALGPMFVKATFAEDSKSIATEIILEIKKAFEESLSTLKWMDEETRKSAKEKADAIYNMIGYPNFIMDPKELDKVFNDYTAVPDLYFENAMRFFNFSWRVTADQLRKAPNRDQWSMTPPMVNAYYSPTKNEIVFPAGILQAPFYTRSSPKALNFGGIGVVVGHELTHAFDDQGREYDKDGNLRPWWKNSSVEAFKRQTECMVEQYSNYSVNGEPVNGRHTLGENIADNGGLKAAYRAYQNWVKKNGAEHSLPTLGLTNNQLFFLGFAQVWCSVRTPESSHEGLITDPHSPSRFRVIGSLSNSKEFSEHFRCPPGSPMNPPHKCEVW
Description: Inhibitory activity against human bronchiolar smooth muscle Endothelin-converting enzyme 1. It is filed as tissue-based, Muscle tissue. In short, it runs like this:
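Enzyme purified from cultured human bronchiolar smooth muscle cell membranes (octyl glucoside solubilization, ion exchange, gel filtration). Preincubated 30 min at 37 °C with inhibitor (in DMSO), then 3 μM human big ET-1 (final) added. Run 4–5 h at 37 °C in 50 mM Na-MOPS pH 7.2, 150 mM NaCl, 30 μM CaCl2, amastatin, PMSF. Stopped with EDTA. ET-1 quantified by reverse-phase HPLC with fluorescence.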

The target of experiment [2] is T2, Neprilysin (Oryctolagus cuniculus, UniProt P08049).
T2 sequence (P08049 whole entry): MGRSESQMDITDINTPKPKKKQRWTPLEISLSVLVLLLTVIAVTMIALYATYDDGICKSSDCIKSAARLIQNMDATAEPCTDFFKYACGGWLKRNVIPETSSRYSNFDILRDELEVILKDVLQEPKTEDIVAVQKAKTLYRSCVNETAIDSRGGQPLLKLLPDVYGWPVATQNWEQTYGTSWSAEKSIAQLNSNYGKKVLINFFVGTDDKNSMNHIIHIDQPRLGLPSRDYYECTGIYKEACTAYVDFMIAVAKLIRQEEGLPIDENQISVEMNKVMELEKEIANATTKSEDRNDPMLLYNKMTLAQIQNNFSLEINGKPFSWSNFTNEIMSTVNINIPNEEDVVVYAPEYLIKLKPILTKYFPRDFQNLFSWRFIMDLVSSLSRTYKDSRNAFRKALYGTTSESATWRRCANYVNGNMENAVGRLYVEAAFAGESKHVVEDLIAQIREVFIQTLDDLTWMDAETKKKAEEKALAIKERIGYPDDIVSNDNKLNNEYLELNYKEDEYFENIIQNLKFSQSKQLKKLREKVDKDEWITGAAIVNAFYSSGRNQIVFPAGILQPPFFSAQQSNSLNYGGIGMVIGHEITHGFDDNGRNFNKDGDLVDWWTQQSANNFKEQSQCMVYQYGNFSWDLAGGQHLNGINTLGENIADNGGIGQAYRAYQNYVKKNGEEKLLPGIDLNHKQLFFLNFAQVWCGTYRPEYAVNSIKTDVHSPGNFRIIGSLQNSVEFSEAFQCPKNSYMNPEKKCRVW
The experiment can be described thus: Inhibitory activity against Leu-enkeph of Neutral endopeptidase. In short, it runs like this:
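Soluble rabbit kidney neutral endopeptidase preincubated 15 min with inhibitor. Tritiated [Leu]enkephalin as substrate. Reaction ran 10 min at 20 °C in 50 mM Tris-Cl pH 7.5.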

Experiment [3] has as its target T2, Neprilysin. Description: Inhibitory activity against big ET-1 of Neutral endopeptidase. An outline of the steps: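 Soluble rabbit kidney neutral endopeptidase, run under the same conditions as the ECE assay: 30 min inhibitor preincubation at 37 °C, 3 μM human big ET-1, 4–5 h at 37 °C, pH 7.2 Na-MOPS buffer with NaCl and CaCl2. ET-1 formed was measured by reverse-phase HPLC with fluorescence detection. IC50 by least-squares curve fit.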

The next experiment addresses T3, Thermolysin (Bacillus thermoproteolyticus, UniProt P00800).
T3 sequence (P00800 whole entry): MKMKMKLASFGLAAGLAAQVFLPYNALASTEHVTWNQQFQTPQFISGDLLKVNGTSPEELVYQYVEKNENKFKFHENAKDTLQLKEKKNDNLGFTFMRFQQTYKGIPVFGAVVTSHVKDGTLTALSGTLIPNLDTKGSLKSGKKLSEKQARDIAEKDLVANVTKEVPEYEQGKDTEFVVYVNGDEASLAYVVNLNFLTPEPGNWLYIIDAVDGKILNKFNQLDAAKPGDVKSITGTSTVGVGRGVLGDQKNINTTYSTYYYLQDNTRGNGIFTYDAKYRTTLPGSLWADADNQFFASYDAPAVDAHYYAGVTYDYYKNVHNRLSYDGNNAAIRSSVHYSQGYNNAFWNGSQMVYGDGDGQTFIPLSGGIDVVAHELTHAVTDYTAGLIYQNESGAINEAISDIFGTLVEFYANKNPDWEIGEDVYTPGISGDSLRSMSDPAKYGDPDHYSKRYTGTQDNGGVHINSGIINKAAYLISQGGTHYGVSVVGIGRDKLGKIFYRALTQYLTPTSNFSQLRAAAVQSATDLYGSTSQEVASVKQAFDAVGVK
The experiment can be described thus: Inhibitory activity against thermolysin with 0.5 uM [Leu5]-enkephalin (NEN). In short, it runs like this: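 Thermolysin preincubated 15 min with inhibitor. Substrate 0.5 μM [3,5-3H-Tyr1][Leu]enkephalin. Reaction ran 10 min at 20 °C in 50 mM Tris-Cl pH 7.5.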

“And” between values parts separate entries of the source, which are not always exact repeats. Equal entries are not always repeated. Residues, ends and D or L forms follow the SMILES beside them. *: point of attachment. Cbz = O=C(OCc1ccccc1)*; NHOH = ON*

As a reminder, the IC50 is the concentration at which inhibition is half-maximal. A high value points to weaker potency in that assay. In experiment [1], `O=C(O)CCNC(=O)CC(=O)NO` had an IC50 of 3000 nM.
Take `CC(C)C(CC(=O)NO)C(=O)NC(Cc1c[nH]c2ccccc12)C(=O)O` (stereo not given): the half-maximal inhibitory concentration (IC50) in experiment [1] is 17 nM and 40 nM; against Neprilysin [2] it was 5 nM and 18 nM; against Neprilysin [3], 30 nM and 40 nM; at Thermolysin, 2000 nM.
Regarding `CC(C)C(C(=O)NO)C(=O)NC(Cc1c[nH]c2ccccc12)C(=O)O` (stereo not given), the IC50 in experiment [1] was determined as 0.2 nM; against Neprilysin [2], 0.4 nM; against Neprilysin [3], 0.03 nM; at Thermolysin, 5 nM.
`CC(C)C[C@H](C(=O)NO)C(=O)N[C@@H](C)C(=O)NCC(N)=O`: the IC50 was found to be 11 nM in experiment [1], 2 nM on Neprilysin [2], 40 nM on Neprilysin [3] and 175 nM at Thermolysin.
Taken in the same sequence, the figures for `CC(C)C(C(=O)NO)C(=O)NC(Cc1c[nH]c2ccccc12)C(N)=O` (stereo not given) were 1.2 nM, 2 nM, 3 nM and 9 nM.
With `CC(C)C(C(=O)NO)C(=O)NC(CC(N)=O)C(=O)O` (stereo not given), the IC50 in experiment [1] came to 3 nM; on Neprilysin [2], 1 nM; against Neprilysin [3], 20 nM.
`CC(C)C[C@H](NP(=O)(O)O[C@@H]1O[C@@H](C)[C@H](O)[C@@H](O)[C@H]1O)C(=O)N[C@@H](Cc1c[nH]c2ccccc12)C(=O)O` [PHOSPHORAMIDON]: the IC50 against Neprilysin [2] is 6 nM; against Neprilysin [3], 2 nM; at Thermolysin, 33 nM.
Regarding `CC(C)C(CC(=O)NO)C(=O)NC(CC(N)=O)C(=O)O` (stereo not given), the IC50 amounted to 150 nM in experiment [1], 170 nM against Neprilysin [2] and 750 nM against Neprilysin [3].
Taken in the same sequence, the figures for `CC(C)C(CC(=O)NO)C(=O)NCCC(=O)O` (stereo not given) were 190 nM, 30 nM and 270 nM.
For `CC(C)CC(C(=O)NO)C(=O)NC(Cc1c[nH]c2ccccc12)C(N)=O` (stereo not given), the IC50 in experiment [1] came to 4.8 nM; against Neprilysin [2], 2 nM; on Neprilysin [3], 7 nM; against Thermolysin, 2 nM.
`CC(C)C(CNO)C(=O)NC(Cc1c[nH]c2ccccc12)C(=O)O` (stereo not given): the values for the IC50 (in experiment [1]; against Neprilysin [2]; on Neprilysin [3]) were 500 nM, 950 nM and 1000 nM, respectively.
With `CC(C)C(CC(=O)NO)C(=O)NC(CC(N)=O)C(N)=O` (stereo not given), the IC50 in experiment [1] amounted to 3000 nM.
Regarding `C[C@H](NC(=O)[C@@H](CC(=O)NO)Cc1ccccc1)C(=O)O` [KELATORPHAN], the IC50 stood at 8 nM in experiment [1], 1 nM against Neprilysin [2], 8 nM on Neprilysin [3] and 3 nM at Thermolysin.
Regarding `CC(C)C(CC(=O)NOCc1ccccc1)C(=O)NC(CC(N)=O)C(N)=O` (stereo not given), the IC50 in experiment [1] is greater than 10000 nM.
In the case of `CC(C)CC(C(=O)NO)C(=O)NC(Cc1c[nH]c2ccccc12)C(=O)O` (stereo not given), the IC50 in experiment [1] stood at 0.25 nM; against Neprilysin [2], 0.03 nM; at Neprilysin [3] it was 0.07 nM; on Thermolysin it was 5 nM.
Take `CCCCC[C@H](CC(=O)NO)C(=O)N[C@H](C(=O)N1CCC[C@H]1CO)C(C)C` [ACTINONIN]: the IC50 in experiment [1] is 4000 nM; against Neprilysin [3], 8200 nM.
Take `CC(C)C(C(=O)NO)C(=O)NCC(=O)O` (stereo not given): the values for the IC50 (in experiment [1]; against Neprilysin [2]; at Neprilysin [3]) were 6.8 nM, 3 nM and 8 nM, respectively.
For the compound `CC(C)C[C@H](NC(=O)[C@@H]1CCCN1C(=O)OCc1ccccc1)C(=O)NCC(=O)NO` (Cbz-Pro-Leu-Gly-{NHOH}), the values for the IC50 (in experiment [1]; on Neprilysin [3]) were 33000 nM and 2300 nM, respectively.
Turning to `O=C(O)CNC(=O)C(CS)Cc1ccccc1` (stereo not given) [THIORPHAN], in experiment [1], the IC50 was 8 nM.
On the same count and under the same terms, the result for `CC(C)C(CC(N)=O)C(=O)NCCC(=O)O` (stereo not given) reads 6500 nM.
Still for that read-out and setting: the result for `CC(C)CC(C(=O)NOCc1ccccc1)C(=O)NC(Cc1c[nH]c2ccccc12)C(N)=O` (stereo not given) reads 10000 nM.
`CC(C)C(C(=O)NO)C(=O)NCCC(=O)O` (stereo not given): the IC50 in experiment [1] worked out at 0.01 nM; against Neprilysin [2], 2 nM; against Neprilysin [3] it was 1 nM; against Thermolysin it was 1900 nM.

The values are drawn from ChEMBL document CHEMBL1128394, “Hydroxamic acids as potent inhibitors of endothelin-converting enzyme from human bronchiolar smooth muscle” (J Med Chem, 1995).
